Test results taken from ChEMBL document CHEMBL1151684, “Synthesis and antitumoral activity of novel 3-(2-substituted-1,3,4-oxadiazol-5-yl) and 3-(5-substituted-1,2,4-triazol-3-yl) beta-carboline derivatives” (2008).

Tests used:
Format in all cases: functional
[1] = Growth inhibition of human NCI-460 cells after 48 hrs by sulforhodamine B assay; details: NCI-460, 48 h
In short: (§1)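 Sulforhodamine B colorimetric assay following the NCI standard protocol, with doxorubicin as positive control. Each compound was tested at four concentrations in 10-fold dilutions (0.25 to 250). GI50, the concentration giving 50% growth reduction versus untreated control cells, was derived from dose–response curves.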

786-0 = assay: Growth inhibition of human 786-0 cells after 48 hrs by sulforhodamine B assay; details: 786-0, 48 h; for CC50: read-out: LC50 (the source's name); in short: as §1
K562 = assay: Growth inhibition of human K-562 cells after 48 hrs by sulforhodamine B assay; details: K562, 48 h; in short: as §1
OVCAR = assay: Growth inhibition of human OVCAR cells after 48 hrs by sulforhodamine B assay; in short: as §1
[2] = Growth inhibition of human PCO3 cells after 48 hrs by sulforhodamine B assay; details: PCO3, 48 h; in short: as §1
HT-29 = assay: Growth inhibition of human HT-29 cells after 48 hrs by sulforhodamine B assay; details: HT-29, 48 h; in short: as §1
UACC-62 = assay: Growth inhibition of human UACC-62 cells after 48 hrs by sulforhodamine B assay; details: UACC-62, 48 h; in short: as §1
MCF7 = assay: Growth inhibition of human MCF7 cells after 48 hrs by sulforhodamine B assay; details: MCF7, 48 h; in short: as §1

For COc1cc(-c2nc(-c3nnc(SC)o3)cc3c2[nH]c2ccccc23)ccc1O, the GI50 [1] was 4.82 µM, the TGI [1] was over 100 µM and the GI50 (786-0) was 15.3 µM. For the same compound, the TGI (786-0) was 36.3 µM, the CC50 (786-0) was over 100 µM and the GI50 (K562) was 22.6 µM. For the same compound, the TGI (K562) was over 100 µM, the GI50 (OVCAR) was 16.4 µM and the TGI (OVCAR) was 59.8 µM. It also gave a GI50 [2] of 7.53 µM, an LC50 (concentration killing 50% of cells) [2] of over 100 µM and a TGI [2] of 39.4 µM. The GI50 (HT-29) was 7.31 µM, the LC50 (concentration killing 50% of the cells present at the start) (HT-29) was over 100 µM and the TGI (HT-29) was 39.4 µM. The GI50 (UACC-62) was 17.8 µM, the LC50 (concentration killing 50% of cells, NCI protocol) (UACC-62) was over 100 µM and the TGI (UACC-62) was 48.6 µM. The GI50 (MCF7) was 12.7 µM, the LC50 (concentration killing 50% of cells) (MCF7) was 61.2 µM and the TGI (MCF7) was 28.1 µM.
Work on CSc1nnc(-c2cc3c([nH]c4ccccc43)c(-c3ccc(O)cc3)n2)o1 yielded a GI50 [1] of 17.8 µM, an LC50 (concentration for 50% net cell kill) [1] of over 100 µM and a TGI [1] of 73.4 µM. For the same compound, the GI50 (786-0) was 11.8 µM, the TGI (786-0) was 24.8 µM and the CC50 (786-0) was 51.9 µM. It also gave a GI50 (K562) of 10.8 µM, a TGI (K562) of 28.8 µM and a GI50 (OVCAR) of 13.5 µM. It also gave an LC50 (concentration killing 50% of the cells, NCI protocol) (OVCAR) of 100 µM, a TGI (OVCAR) of 35 µM and a GI50 [2] of 10.5 µM. For the same compound, the LC50 (concentration killing 50% of cells) [2] was 59.2 µM, the TGI [2] was 24.8 µM and the GI50 (HT-29) was 12.8 µM. It also gave an LC50 (concentration killing 50% of the cells present at the start) (HT-29) of over 100 µM, a TGI (HT-29) of 35 µM and a GI50 (UACC-62) of 19.1 µM. For the same compound, the TGI (UACC-62) was over 100 µM, the GI50 (MCF7) was 7.42 µM and the LC50 (concentration killing 50% of cells) (MCF7) was 80.3 µM. It also gave a TGI (MCF7) of 23.4 µM.
CSc1nnc(-c2cc3c([nH]c4ccccc43)c(-c3ccccc3Cl)n2)o1 gave a GI50 [1] of 1.64 µM, an LC50 (concentration for 50% net cell kill) [1] of over 100 µM and a TGI [1] of 4.2 µM. The GI50 (786-0) was 48.6 µM, the TGI (786-0) was over 100 µM and the GI50 (K562) was 0.17 µM. The LC50 (concentration causing 50% net cell kill) (K562) was over 100 µM, the TGI (K562) was 68.4 µM and the GI50 (OVCAR) was 0.01 µM. It also gave an LC50 (concentration killing 50% of the cells, NCI protocol) (OVCAR) of 10.1 µM, a TGI (OVCAR) of 0.1 µM and a GI50 [2] of 1.03 µM. It also gave an LC50 (concentration killing 50% of cells) [2] of 73.5 µM, a TGI [2] of 3.8 µM and a GI50 (HT-29) of 8.02 µM. For the same compound, the LC50 (concentration killing 50% of the cells present at the start) (HT-29) was over 100 µM, the TGI (HT-29) was 99.6 µM and the GI50 (UACC-62) was 15.2 µM. It also gave a TGI (UACC-62) of over 100 µM, a GI50 (MCF7) of 16.8 µM and an LC50 (concentration killing 50% of cells) (MCF7) of over 100 µM. The TGI (MCF7) was 51.9 µM.
For Oc1ccc(-c2nc(-c3n[nH]c(=S)[nH]3)cc3c2[nH]c2ccccc23)cc1, the GI50 [1] was 6.69 µM, the TGI [1] was over 100 µM and the GI50 (786-0) was 0.17 µM. The TGI (786-0) was 23.8 µM, the CC50 (786-0) was over 100 µM and the GI50 (K562) was over 100 µM. For the same compound, the TGI (K562) was over 100 µM, the GI50 (OVCAR) was 6.41 µM and the TGI (OVCAR) was over 100 µM. For the same compound, the GI50 [2] was 0.5 µM, the LC50 (concentration killing 50% of cells) [2] was over 100 µM and the TGI [2] was 40.7 µM. It also gave a GI50 (HT-29) of 46.2 µM, a TGI (HT-29) of over 100 µM and a GI50 (UACC-62) of 10.6 µM. The TGI (UACC-62) was over 100 µM, the GI50 (MCF7) was 19.8 µM and the TGI (MCF7) was over 100 µM.
CSc1nnc(-c2cc3c([nH]c4ccccc43)c(-c3ccc([N+](=O)[O-])cc3)n2)o1 gave a GI50 [1] of over 100 µM, a GI50 (786-0) of over 100 µM and a GI50 (K562) of over 100 µM. It also gave a GI50 (OVCAR) of over 100 µM, a GI50 [2] of over 100 µM and a GI50 (HT-29) of over 100 µM. For the same compound, the GI50 (UACC-62) was over 100 µM and the GI50 (MCF7) was over 100 µM.
For S=c1[nH]nc(-c2cc3c([nH]c4ccccc43)c(-c3ccccc3)n2)o1, the GI50 [1] was 20.6 µM, the TGI [1] was over 100 µM and the GI50 (786-0) was 27.9 µM. For the same compound, the TGI (786-0) was over 100 µM, the GI50 (K562) was 15.3 µM and the LC50 (concentration causing 50% net cell kill) (K562) was over 100 µM. For the same compound, the TGI (K562) was 54.4 µM, the GI50 (OVCAR) was 31.8 µM and the TGI (OVCAR) was over 100 µM. The GI50 [2] was 25.5 µM, the TGI [2] was over 100 µM and the GI50 (HT-29) was 25.5 µM. It also gave a TGI (HT-29) of over 100 µM, a GI50 (UACC-62) of over 100 µM and a TGI (UACC-62) of over 100 µM. For the same compound, the GI50 (MCF7) was 25.5 µM and the TGI (MCF7) was over 100 µM.
CSc1nnc(-c2cc3c([nH]c4ccccc43)c(-c3ccccc3)n2)o1 showed a GI50 [1] of 3.42 µM, an LC50 (concentration for 50% net cell kill) [1] of over 100 µM and a TGI [1] of 74.7 µM. It also gave a GI50 (786-0) of 32 µM, a TGI (786-0) of over 100 µM and a GI50 (K562) of 0.43 µM. It also gave an LC50 (concentration causing 50% net cell kill) (K562) of 74.7 µM, a TGI (K562) of 10.4 µM and a GI50 (OVCAR) of 0.01 µM. The LC50 (concentration killing 50% of the cells, NCI protocol) (OVCAR) was 1.6 µM, the TGI (OVCAR) was 0.1 µM and the GI50 [2] was 23.6 µM. For the same compound, the LC50 (concentration killing 50% of cells) [2] was over 100 µM, the TGI [2] was 86.6 µM and the GI50 (HT-29) was 16.2 µM. The TGI (HT-29) was over 100 µM, the GI50 (UACC-62) was 99.5 µM and the TGI (UACC-62) was over 100 µM. The GI50 (MCF7) was 12.2 µM, the LC50 (concentration killing 50% of cells) (MCF7) was over 100 µM and the TGI (MCF7) was 31.3 µM.
